Assay results reported in ChEMBL document CHEMBL5338787, “Discovery of Novel Bruton's Tyrosine Kinase PROTACs with Enhanced Selectivity and Cellular Efficacy” (J Med Chem, 2023).
Calls of active or inactive are those of the source. The calls are words filed in the database; no cut-off is given here.

Columns and labels:
TMD8 [1] = assay: Induction of apoptosis in human TMD8 cells measured after 48 hrs by Annexin-V/propidium iodide staining based flow cytometric analysis; assay type: functional, cell-based; conditions: dose 0.15-3000 nM
Method in brief: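 Cells plated at 2 × 10^6 per well and treated 48 h at 3,000–0.15 nM (3-fold dilutions) or 1% DMSO. Harvested, washed in cold PBS, stained with Annexin V Alexa Fluor 488/propidium iodide, analysed by flow cytometry for % live, apoptotic and necrotic cells. Mean of two independent experiments.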

[2] = biological target: T1, Protein cereblon/Tyrosine-protein kinase BTK (Homo sapiens, UniProt Q06187+Q96SW2); assay: PROTAC activity at BTK/CRBN protein protein interaction in human JeKo-1 cell assessed as Hook effect incubated at >333 nM for 17 hrs measured by Western blot analysis; assay type: cell-based
Method in brief: (§1)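 Ramos or JeKo-1 cells (2 × 10^6 per well) were exposed for 17 h to 3000–0.15 nM PROTAC in 3-fold steps. Cells were lysed and analysed by western blot, with BTK normalised to β-actin. DC50 and Dmax come from the dose-response; DC50 is the mean ± SD of two independent experiments.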

[3] = biological target: T1, Protein cereblon/Tyrosine-protein kinase BTK; assay: PROTAC activity at BTK/CRBN protein protein interaction in human Ramos cell assessed as degradation of BTK incubated for 17 hrs measured by Western blot analysis relative to control; assay type: cell-based; method in brief: as §1
[4] = biological target: T1, Protein cereblon/Tyrosine-protein kinase BTK; assay: PROTAC activity at BTK/CRBN protein protein interaction in human Ramos cell assessed as degradation of BTK preincubated with proteasome inhibitor bortezomib for 2 hrs followed by compound addition at 111 nM for 4 hrs measured by Western blot analysis; assay type: cell-based
Method in brief: (§2)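 Ramos cells were pre-treated for 2 h with bortezomib (proteasome inhibitor) or MLN-4924 (NEDD8-activating enzyme inhibitor), then given 111 nM degrader for 4 h. BTK level was assessed by western blot.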

[5] = biological target: T1, Protein cereblon/Tyrosine-protein kinase BTK; assay: PROTAC activity at BTK/CRBN protein protein interaction in human Ramos cell assessed as degradation of BTK preincubated with neddylation inhibitor MLN-4924 for 2 hrs followed by compound addition at 111 nM for 4 hrs measured by Western blot analysis; assay type: cell-based; method in brief: as §2
[6] = biological target: Tyrosine-protein kinase BTK (Homo sapiens, UniProt Q06187); assay: Degradation of BTK in human TMD8 cells by measuring protein level at 111 nM for 6 hrs using label free proteomic analysis; assay type: cell-based
Method in brief: (§3)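 TMD8 cells (2 × 10^6) given 111 nM or DMSO for 6 h in duplicate. Lysed in 5% SDS/50 mM TEAB pH 8.5. 200 μg protein reduced (10 mM DTT, 55 °C, 30 min), alkylated (50 mM iodoacetamide), S-Trap processed, then LC-MS/MS. Label-free matched-peptide quantitation against DMSO, human UniProt; Benjamini–Hochberg-corrected p-values.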

[7] = biological target: Tyrosine-protein kinase SYK (Homo sapiens) (UniProt P43405); assay: Degradation of SYK in human TMD8 cells by measuring protein level at 111 nM for 6 hrs using label free proteomic analysis; assay type: cell-based; method in brief: as §3
[8] = biological target: Tyrosine-protein kinase HCK (Homo sapiens) (UniProt P08631); assay: Degradation of HCK in human TMD8 cells by measuring protein level at 111 nM for 6 hrs using label free proteomic analysis; assay type: cell-based; method in brief: as §3
[9] = biological target: Non-receptor tyrosine-protein kinase TYK2 (Homo sapiens) (UniProt P29597); assay: Degradation of TYK2 in human TMD8 cells by measuring protein level at 111 nM for 6 hrs using label free proteomic analysis; assay type: cell-based; method in brief: as §3
[10] = biological target: Tyrosine-protein kinase Fes/Fps (Homo sapiens) (UniProt P07332); assay: Degradation of Fes/Fps in human TMD8 cells by measuring protein level at 111 nM for 6 hrs using label free proteomic analysis; assay type: cell-based; method in brief: as §3
[11] = biological target: Zinc finger protein Aiolos (Homo sapiens) (UniProt Q9UKT9); assay: Degradation of IKZF3 in human TMD8 cells by measuring protein level at 111 nM for 6 hrs using label free proteomic analysis; assay type: cell-based; method in brief: as §3
[12] = biological target: T2, Zinc finger protein 280D (Homo sapiens) (UniProt Q6N043); assay: Degradation of […] in human TMD8 cells by measuring protein level at 111 nM for 6 hrs using label free proteomic analysis; assay type: cell-based; method in brief: as §3
T2 sequence (whole entry): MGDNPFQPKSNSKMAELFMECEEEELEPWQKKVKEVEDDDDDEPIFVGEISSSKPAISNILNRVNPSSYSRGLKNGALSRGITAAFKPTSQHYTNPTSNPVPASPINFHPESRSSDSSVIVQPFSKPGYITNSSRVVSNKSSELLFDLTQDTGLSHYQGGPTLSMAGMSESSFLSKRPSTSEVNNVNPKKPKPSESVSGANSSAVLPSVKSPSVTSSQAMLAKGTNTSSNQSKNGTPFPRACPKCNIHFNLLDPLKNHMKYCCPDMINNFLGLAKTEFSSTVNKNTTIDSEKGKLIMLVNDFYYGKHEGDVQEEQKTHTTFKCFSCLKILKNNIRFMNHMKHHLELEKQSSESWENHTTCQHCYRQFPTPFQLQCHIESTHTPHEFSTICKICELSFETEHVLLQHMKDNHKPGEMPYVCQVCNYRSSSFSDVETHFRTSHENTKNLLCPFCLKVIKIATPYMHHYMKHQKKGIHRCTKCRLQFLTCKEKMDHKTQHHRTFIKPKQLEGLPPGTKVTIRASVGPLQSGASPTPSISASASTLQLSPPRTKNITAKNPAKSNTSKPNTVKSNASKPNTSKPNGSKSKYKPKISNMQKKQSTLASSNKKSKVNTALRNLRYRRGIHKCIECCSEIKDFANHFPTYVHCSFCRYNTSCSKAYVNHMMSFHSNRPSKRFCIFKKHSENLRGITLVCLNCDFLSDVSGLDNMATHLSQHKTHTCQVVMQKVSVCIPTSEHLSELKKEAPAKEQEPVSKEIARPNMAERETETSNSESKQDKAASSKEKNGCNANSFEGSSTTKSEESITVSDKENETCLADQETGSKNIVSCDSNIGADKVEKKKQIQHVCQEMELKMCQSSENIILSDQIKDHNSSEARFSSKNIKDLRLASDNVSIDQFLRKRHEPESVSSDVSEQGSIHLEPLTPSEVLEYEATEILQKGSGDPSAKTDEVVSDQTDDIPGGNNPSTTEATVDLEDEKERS

TMD8 [13] = assay: Cytotoxicity against human TMD8 cells incubated for 48 hrs by celltitre glo 2.0 assay; assay type: functional, cell-based; conditions: TMD8, 48 h
TMD8 [14] = assay: Induction of apoptosis in human TMD8 cells assessed as decrease in PARP level measured after 48 hrs by Western blot analysis; assay type: functional, cell-based; conditions: dose 0.15-3000 nM
Method in brief: (§4)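 TMD8 or Mino cells (2 × 10^6 per well) exposed 48 h to 3000–0.15 nM (3-fold dilution) or 1% DMSO. Lysates BCA-normalised, 8–30 μg per lane on 4–20% Tris-glycine gels, transferred to nitrocellulose, probed with antibodies, HRP chemiluminescence detection and densitometry. Representative of two independent experiments.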

TMD8 [15] = assay: Induction of apoptosis in human TMD8 cells assessed as decrease in caspase 3 level measured after 48 hrs by Western blot analysis; assay type: functional, cell-based; conditions: dose 0.15-3000 nM; method in brief: as §4
TMD8 [16] = assay: Induction of apoptosis in human TMD8 cells assessed as increase in cleaved PARP level measured after 48 hrs by Western blot analysis; assay type: functional, cell-based; conditions: dose 0.15-3000 nM; method in brief: as §4
TMD8 [17] = assay: Induction of apoptosis in human TMD8 cells assessed as downregulation in Mcl-1 level measured at 0.15 to 3000 nM after 48 hrs by Western blot analysis; assay type: functional, cell-based; conditions: dose 0.15-3000 nM; method in brief: as §4

T1 sequence (Q06187 2-659 limits assumed): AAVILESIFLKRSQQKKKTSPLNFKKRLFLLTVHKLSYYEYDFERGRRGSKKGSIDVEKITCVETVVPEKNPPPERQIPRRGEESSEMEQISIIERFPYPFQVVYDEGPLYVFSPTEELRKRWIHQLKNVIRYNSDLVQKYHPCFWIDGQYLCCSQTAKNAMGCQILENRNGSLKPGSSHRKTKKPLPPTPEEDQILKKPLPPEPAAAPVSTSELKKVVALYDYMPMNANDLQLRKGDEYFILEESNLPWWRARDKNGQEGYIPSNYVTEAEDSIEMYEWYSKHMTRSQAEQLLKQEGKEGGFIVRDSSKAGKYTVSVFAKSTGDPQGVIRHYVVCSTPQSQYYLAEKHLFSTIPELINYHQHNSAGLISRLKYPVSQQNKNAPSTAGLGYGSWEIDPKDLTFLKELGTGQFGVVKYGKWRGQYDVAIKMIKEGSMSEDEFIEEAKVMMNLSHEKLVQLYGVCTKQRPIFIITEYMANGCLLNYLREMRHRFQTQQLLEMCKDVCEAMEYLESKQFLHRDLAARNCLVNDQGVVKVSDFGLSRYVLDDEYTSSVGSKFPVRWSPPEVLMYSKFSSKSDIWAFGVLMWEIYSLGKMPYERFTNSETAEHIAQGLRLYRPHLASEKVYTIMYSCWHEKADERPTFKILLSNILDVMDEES
T1 sequence (Q96SW2 whole entry partner): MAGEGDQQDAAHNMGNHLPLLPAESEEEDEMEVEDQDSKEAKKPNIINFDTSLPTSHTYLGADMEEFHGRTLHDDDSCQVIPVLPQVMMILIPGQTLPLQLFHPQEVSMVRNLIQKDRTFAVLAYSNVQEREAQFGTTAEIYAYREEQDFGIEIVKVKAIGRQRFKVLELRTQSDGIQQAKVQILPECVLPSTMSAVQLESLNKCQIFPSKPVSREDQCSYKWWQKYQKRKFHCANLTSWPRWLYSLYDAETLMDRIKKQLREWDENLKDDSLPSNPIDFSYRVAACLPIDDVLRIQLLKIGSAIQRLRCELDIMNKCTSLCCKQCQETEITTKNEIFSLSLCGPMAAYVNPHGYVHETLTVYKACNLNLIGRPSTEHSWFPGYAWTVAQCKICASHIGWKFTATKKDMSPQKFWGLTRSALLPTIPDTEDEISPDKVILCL
Chain of Zinc finger protein Aiolos (Homo sapiens) (Q9UKT9 whole entry): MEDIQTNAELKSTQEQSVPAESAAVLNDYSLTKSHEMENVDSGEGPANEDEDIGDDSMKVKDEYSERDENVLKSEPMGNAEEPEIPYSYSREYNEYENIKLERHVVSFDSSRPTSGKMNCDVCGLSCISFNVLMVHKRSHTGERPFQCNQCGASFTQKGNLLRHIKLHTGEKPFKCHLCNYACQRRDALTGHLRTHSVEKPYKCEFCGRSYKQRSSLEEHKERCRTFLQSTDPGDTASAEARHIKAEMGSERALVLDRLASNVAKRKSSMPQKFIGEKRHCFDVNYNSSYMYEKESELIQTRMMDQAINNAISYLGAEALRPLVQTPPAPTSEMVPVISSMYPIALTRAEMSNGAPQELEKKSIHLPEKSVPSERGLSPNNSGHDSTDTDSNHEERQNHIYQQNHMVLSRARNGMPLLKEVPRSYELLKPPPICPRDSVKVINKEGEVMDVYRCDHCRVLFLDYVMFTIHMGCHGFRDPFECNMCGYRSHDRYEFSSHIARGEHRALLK
Chain of Non-receptor tyrosine-protein kinase TYK2 (Homo sapiens) (P29597 whole entry): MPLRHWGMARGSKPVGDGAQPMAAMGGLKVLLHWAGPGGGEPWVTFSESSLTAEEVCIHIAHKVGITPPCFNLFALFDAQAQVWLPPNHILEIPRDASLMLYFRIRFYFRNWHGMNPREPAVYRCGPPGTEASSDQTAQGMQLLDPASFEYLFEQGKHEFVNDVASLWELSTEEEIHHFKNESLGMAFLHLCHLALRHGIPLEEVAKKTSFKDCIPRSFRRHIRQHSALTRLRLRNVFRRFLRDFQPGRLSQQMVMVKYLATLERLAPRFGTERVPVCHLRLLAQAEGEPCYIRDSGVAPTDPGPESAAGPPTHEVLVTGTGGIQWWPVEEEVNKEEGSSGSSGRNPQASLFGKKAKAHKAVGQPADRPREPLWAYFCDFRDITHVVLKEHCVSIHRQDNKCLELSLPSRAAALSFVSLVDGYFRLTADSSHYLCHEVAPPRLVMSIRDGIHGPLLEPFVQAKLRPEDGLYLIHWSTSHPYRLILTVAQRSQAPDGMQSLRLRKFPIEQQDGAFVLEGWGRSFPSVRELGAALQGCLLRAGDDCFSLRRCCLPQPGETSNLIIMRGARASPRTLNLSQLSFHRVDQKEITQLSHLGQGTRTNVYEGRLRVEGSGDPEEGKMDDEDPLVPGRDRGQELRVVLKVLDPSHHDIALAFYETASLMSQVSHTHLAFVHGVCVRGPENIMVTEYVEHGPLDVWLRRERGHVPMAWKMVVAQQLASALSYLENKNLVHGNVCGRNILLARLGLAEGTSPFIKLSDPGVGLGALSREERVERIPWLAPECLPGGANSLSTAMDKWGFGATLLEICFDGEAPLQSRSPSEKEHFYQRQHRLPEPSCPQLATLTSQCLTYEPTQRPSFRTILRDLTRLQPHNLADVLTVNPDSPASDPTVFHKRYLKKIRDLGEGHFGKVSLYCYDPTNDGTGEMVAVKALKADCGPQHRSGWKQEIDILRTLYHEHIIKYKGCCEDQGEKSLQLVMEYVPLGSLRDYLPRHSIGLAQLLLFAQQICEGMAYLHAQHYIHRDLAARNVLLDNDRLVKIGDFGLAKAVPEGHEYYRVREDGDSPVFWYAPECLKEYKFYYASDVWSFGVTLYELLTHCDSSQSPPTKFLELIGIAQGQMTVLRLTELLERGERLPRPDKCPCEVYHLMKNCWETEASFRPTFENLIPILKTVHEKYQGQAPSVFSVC
Chain of Tyrosine-protein kinase Fes/Fps (Homo sapiens) (P07332 whole entry): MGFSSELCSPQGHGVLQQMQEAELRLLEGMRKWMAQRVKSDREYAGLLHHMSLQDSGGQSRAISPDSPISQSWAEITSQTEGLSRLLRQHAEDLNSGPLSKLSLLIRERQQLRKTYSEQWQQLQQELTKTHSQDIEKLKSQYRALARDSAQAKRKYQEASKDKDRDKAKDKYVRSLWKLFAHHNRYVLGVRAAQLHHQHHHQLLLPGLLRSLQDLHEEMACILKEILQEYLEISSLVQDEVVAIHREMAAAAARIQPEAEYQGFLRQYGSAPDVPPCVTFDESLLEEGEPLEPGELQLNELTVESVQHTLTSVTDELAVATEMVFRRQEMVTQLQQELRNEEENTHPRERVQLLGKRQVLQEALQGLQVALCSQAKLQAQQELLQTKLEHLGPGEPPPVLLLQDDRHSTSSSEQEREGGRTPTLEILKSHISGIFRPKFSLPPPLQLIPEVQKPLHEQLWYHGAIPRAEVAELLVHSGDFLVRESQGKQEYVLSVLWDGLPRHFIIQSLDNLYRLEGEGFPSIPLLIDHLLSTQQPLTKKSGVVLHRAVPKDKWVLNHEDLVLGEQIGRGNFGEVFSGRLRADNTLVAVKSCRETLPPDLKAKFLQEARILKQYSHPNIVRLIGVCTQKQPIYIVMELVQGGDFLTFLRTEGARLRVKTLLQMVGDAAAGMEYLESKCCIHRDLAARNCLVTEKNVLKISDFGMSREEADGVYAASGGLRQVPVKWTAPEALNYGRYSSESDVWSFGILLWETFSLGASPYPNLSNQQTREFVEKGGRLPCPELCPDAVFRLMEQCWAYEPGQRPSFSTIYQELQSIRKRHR
Chain of Tyrosine-protein kinase BTK (Q06187 whole entry): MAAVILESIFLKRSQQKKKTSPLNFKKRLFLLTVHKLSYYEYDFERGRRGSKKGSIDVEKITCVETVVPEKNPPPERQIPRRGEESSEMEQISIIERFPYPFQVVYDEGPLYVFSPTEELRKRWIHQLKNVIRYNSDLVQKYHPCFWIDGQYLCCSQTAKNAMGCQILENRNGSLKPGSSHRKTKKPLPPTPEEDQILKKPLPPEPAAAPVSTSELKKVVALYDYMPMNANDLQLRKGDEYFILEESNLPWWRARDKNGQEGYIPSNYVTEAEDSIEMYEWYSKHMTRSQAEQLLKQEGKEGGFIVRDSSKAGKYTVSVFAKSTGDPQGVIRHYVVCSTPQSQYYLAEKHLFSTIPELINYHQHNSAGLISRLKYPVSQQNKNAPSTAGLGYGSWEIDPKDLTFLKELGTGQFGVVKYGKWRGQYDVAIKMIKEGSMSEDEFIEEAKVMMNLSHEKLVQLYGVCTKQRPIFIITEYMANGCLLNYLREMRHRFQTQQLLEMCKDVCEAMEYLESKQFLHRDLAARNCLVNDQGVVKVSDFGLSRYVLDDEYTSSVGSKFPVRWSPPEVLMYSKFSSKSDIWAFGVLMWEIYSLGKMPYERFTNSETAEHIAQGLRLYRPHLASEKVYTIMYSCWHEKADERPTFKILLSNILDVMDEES
Chain of Tyrosine-protein kinase HCK (Homo sapiens) (P08631 2-526 limits assumed): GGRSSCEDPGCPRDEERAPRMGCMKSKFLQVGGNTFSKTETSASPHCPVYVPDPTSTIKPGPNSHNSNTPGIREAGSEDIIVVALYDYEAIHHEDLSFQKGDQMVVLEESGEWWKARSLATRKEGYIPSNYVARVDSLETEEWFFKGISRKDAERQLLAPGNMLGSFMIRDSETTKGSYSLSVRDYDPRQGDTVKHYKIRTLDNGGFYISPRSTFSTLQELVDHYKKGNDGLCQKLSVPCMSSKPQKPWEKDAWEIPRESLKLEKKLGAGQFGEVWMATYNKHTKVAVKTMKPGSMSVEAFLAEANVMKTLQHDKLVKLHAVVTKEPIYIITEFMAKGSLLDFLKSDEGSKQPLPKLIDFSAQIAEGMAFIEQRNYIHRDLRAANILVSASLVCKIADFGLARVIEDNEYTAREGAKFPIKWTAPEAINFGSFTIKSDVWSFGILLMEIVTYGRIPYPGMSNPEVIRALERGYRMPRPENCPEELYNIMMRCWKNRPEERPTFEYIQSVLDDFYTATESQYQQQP

Activity [2] | Emax [3] [%] | Activity [4] | Activity [5] | Activity [6] | Activity [7] | Activity [8] | Activity [9] | Activity [10] | Activity [11] | Activity [12] | SMILES | Activity (TMD8 [1]) | IC50 (TMD8 [13]) [nM] | Activity (TMD8 [14]) | Activity (TMD8 [15]) | Activity (TMD8 [16]) | Activity (TMD8 [17])
Active | 97.1 | inactive | inactive | Active | inactive | inactive | inactive | inactive | Active | Active | C[C@H]1CN(C(=O)CNc2cccc3c2C(=O)N(C2CCC(=O)NC2=O)C3=O)CCN1c1ccc(Nc2cc(-c3ccnc(N4CCn5c(cc6c5CC(C)(C)C6)C4=O)c3CO)cn(C)c2=O)nc1 (stereo not given in full) | Dose-Dependent Effect | 1.4 | Active | Active | Active | Active
 | 96.2 |  |  | Active | inactive | inactive | inactive | inactive | inactive | Active | C[C@H]1CN(C(=O)COc2cccc3c2C(=O)N(C2CCC(=O)NC2=O)C3=O)CCN1c1ccc(Nc2cc(-c3ccnc(N4CCn5c(cc6c5CC(C)(C)C6)C4=O)c3CO)cn(C)c2=O)nc1 (stereo not given in full) |  |  |  |  |  | 
